# Experimental data reported in ChEMBL document CHEMBL3856258, “Phosphonate-based irreversible inhibitors of human γ-glutamyl transpeptidase (GGT). GGsTop is a non-toxic and highly selective inhibitor with critical electrostatic interaction with an active-site residue Lys562 for enhanced inhibitory activity” (Bioorg Med Chem, 2016).
# Columns and labels:
# [1] = Cytotoxicity against CHL cells assessed as number of cells with numerical aberrations at 3300 ug/ml preincubated for 6 hrs followed by 18 hrs incubation in fresh medium in absence of S9 fraction by Giemsa-staining-based microscopic analysis relative to control; format: toxicity, cell-based, Cricetulus griseus; conditions: chinese hamster
# [2] = tested on: Salmonella typhimurium; experiment: Genotoxicity in Salmonella typhimurium TA100 assessed as number of revertant colonies per plate at 5000 ug/plate after 20 mins in presence of S9 fraction by Ames test (reference value: 142); format: toxicity, organism-based; conditions: salmonella enterica subsp. enterica serovar typhimurium
# [3] = species on record: Rattus norvegicus; experiment: Cytotoxicity against Wistar rat […] assessed as morphological change up to 1 mM after 24 hrs by inverted microscopic analysis; format: toxicity
# Summary of the method: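 Hepatic stellate cells isolated from male Wistar rats (300–350 g), identified by star-like shape and vitamin A autofluorescence, purity >95%. Plated at 5 × 10^5 cells/ml in DMEM with 10% FBS for 2 days, then kept serum-free 24 h at 37 °C. Exposed 24 h to 0, 10, 100 or 1000 µM in DMEM. Morphology checked by inverted microscopy.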
# [4] = Cytotoxicity against CHL cells assessed as chromatid gap at 3300 ug/ml after 24 hrs by Giemsa-staining-based microscopic analysis; format: toxicity, cell-based, Cricetulus griseus; conditions: chinese hamster
# [5] = Cytotoxicity against CHL cells assessed as growth rate at 528 ug/ml preincubated for 6 hrs followed by 18 hrs incubation in fresh medium in absence of S9 fraction by MTT assay relative to control; format: toxicity, cell-based, Cricetulus griseus; conditions: chinese hamster, read-out: Activity
# [6] = Cytotoxicity against CHL cells assessed as structural aberrations at 1650 ug/ml after 24 hrs by Giemsa-staining-based microscopic analysis; format: toxicity, cell-based, Cricetulus griseus; conditions: chinese hamster
# [7] = tested on: Salmonella typhimurium; experiment: Genotoxicity in Salmonella typhimurium TA1535 assessed as number of revertant colonies per plate at 556 ug/plate after 20 mins in absence of S9 fraction by Ames test (reference value: 15); format: toxicity, organism-based; conditions: salmonella enterica subsp. enterica serovar typhimurium
# [8] = tested on: Salmonella typhimurium; experiment: Genotoxicity in Salmonella typhimurium TA100 assessed as number of revertant colonies per plate at 556 ug/plate after 20 mins in presence of S9 fraction by Ames test (reference value: 142); format: toxicity, organism-based; conditions: salmonella enterica subsp. enterica serovar typhimurium
# [9] = Cytotoxicity against CHL cells assessed as growth rate at 13.5 ug/ml preincubated for 6 hrs followed by 18 hrs incubation in fresh medium in absence of S9 fraction by MTT assay relative to control; format: toxicity, cell-based, Cricetulus griseus; conditions: chinese hamster, read-out: Activity
# [10] = tested on: Salmonella typhimurium; experiment: Genotoxicity in Salmonella typhimurium TA1537 assessed as number of revertant colonies per plate at 20.6 ug/plate after 20 mins in presence of S9 fraction by Ames test (reference value: 15); format: toxicity, organism-based; conditions: salmonella enterica subsp. enterica serovar typhimurium
# [11] = Cytotoxicity against CHL cells assessed as number of cells with numerical aberrations at 3300 ug/ml preincubated for 6 hrs followed by 18 hrs incubation in fresh medium in presence of S9 fraction by Giemsa staining-based microscopic analysis relative to control; format: toxicity, cell-based, Cricetulus griseus; conditions: chinese hamster
# [12] = tested on: Salmonella typhimurium; experiment: Genotoxicity in Salmonella typhimurium TA100 assessed as number of revertant colonies per plate at 20.6 ug/plate after 20 mins in presence of S9 fraction by Ames test (reference value: 142); format: toxicity, organism-based; conditions: salmonella enterica subsp. enterica serovar typhimurium
# [13] = tested on: Salmonella typhimurium; experiment: Genotoxicity in Salmonella typhimurium TA1537 assessed as number of revertant colonies per plate at 1667 ug/plate after 20 mins in presence of S9 fraction by Ames test (reference value: 15); format: toxicity, organism-based; conditions: salmonella enterica subsp. enterica serovar typhimurium
# [14] = tested on: Glutathione hydrolase 1 proenzyme (Homo sapiens), P19440 [K562S]; experiment: Inhibition of human GGT K562S mutant expressed in baculovirus infected High Five cells assessed as residual activity up to 1 mM using gamma-Glu-PNA as substrate after 5 mins by spectrophotometric method relative to control; conditions: BTI-TN-5B1-4
# Chain of Glutathione hydrolase 1 proenzyme (Homo sapiens), P19440 [K562S] (P19440 whole entry K562S, the tested form may be a part): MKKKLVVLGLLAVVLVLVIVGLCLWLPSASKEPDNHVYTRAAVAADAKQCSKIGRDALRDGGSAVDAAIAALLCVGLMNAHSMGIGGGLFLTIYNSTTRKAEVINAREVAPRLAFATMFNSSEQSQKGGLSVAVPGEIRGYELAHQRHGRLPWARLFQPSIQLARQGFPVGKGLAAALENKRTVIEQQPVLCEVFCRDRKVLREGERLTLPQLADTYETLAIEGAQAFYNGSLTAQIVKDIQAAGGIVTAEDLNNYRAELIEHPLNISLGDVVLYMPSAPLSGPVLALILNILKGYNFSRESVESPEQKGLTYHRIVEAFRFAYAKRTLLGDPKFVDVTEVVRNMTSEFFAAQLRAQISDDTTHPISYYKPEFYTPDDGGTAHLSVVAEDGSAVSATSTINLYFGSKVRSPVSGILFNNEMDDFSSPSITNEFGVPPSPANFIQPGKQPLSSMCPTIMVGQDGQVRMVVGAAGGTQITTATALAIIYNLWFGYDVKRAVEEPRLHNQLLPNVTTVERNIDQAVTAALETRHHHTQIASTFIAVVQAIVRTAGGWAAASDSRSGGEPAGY
# Summary of the method: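 Soluble N-terminal-truncated (Δ1–27) GGT was secreted by baculovirus-infected High Five cells (4 d, 27 °C) and purified from the medium on Con A and Q Sepharose. Activity was measured in 100 mM Tris-HCl pH 8.0 with 1 mM γ-Glu-PNA and 20 mM Gly-Gly at 37 °C, reading p-nitroaniline release continuously at 410 nm.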
# [15] = Cytotoxicity against CHL cells assessed as number of cells with numerical aberrations at 825 ug/ml after 24 hrs by Giemsa staining-based microscopic analysis relative to control; format: toxicity, cell-based, Cricetulus griseus; conditions: chinese hamster
# [16] = Cytotoxicity against CHL cells assessed as growth rate at 33.8 ug/ml after 24 hrs in absence of S9 fraction by MTT assay relative to control; format: toxicity, cell-based, Cricetulus griseus; conditions: chinese hamster, read-out: Activity
# [17] = tested on: Escherichia coli; experiment: Genotoxicity in Escherichia coli WP2uvrA assessed as number of revertant colonies per plate at 20.6 ug/plate after 20 mins in presence of S9 fraction by Ames test (reference value: 26); format: toxicity; conditions: s9, 20 min
# [18] = tested on: Salmonella typhimurium; experiment: Genotoxicity in Salmonella typhimurium TA100 assessed as number of revertant colonies per plate at 1667 ug/plate after 20 mins in absence of S9 fraction by Ames test (reference value: 123); format: toxicity, organism-based; conditions: salmonella enterica subsp. enterica serovar typhimurium
# [19] = tested on: Escherichia coli; experiment: Genotoxicity in Escherichia coli WP2uvrA assessed as number of revertant colonies per plate at 5000 ug/plate after 20 mins in absence of S9 fraction by Ames test (reference value: 24); format: toxicity; conditions: s9, 20 min
# [20] = Cytotoxicity against CHL cells assessed as number of cells with numerical aberrations at 3300 ug/ml after 24 hrs by Giemsa staining-based microscopic analysis relative to control; format: toxicity, cell-based, Cricetulus griseus; conditions: chinese hamster
# [21] = Cytotoxicity against CHL cells assessed as chromatid gap at 825 ug/ml after 24 hrs by Giemsa-staining-based microscopic analysis; format: toxicity, cell-based, Cricetulus griseus; conditions: chinese hamster
# [22] = Cytotoxicity against CHL cells assessed as chromatid gap at 3300 ug/ml preincubated for 6 hrs followed by 18 hrs incubation in fresh medium in presence of S9 fraction by Giemsa-staining-based microscopic analysis; format: toxicity, cell-based, Cricetulus griseus; conditions: chinese hamster
# [23] = tested on: Salmonella typhimurium; experiment: Genotoxicity in Salmonella typhimurium TA1535 assessed as number of revertant colonies per plate at 61.7 ug/plate after 20 mins in absence of S9 fraction by Ames test (reference value: 15); format: toxicity, organism-based; conditions: salmonella enterica subsp. enterica serovar typhimurium
# [24] = Hydrolytic stability of compound in D2O at pH 1 to 2 by 31P NMR spectroscopy; format: physicochemical; conditions: buffer
# [25] = tested on: Salmonella typhimurium; experiment: Genotoxicity in Salmonella typhimurium TA98 assessed as number of revertant colonies per plate at 1667 ug/plate after 20 mins in absence of S9 fraction by Ames test (reference value: 21); format: toxicity, organism-based; conditions: salmonella enterica subsp. enterica serovar typhimurium
# [26] = Cytotoxicity against CHL cells assessed as number of cells with numerical aberrations at 825 ug/ml preincubated for 6 hrs followed by 18 hrs incubation in fresh medium in absence of S9 fraction by Giemsa-staining-based microscopic analysis relative to control; format: toxicity, cell-based, Cricetulus griseus; conditions: chinese hamster
# [27] = tested on: Salmonella typhimurium; experiment: Genotoxicity in Salmonella typhimurium TA1537 assessed as number of revertant colonies per plate at 185 ug/plate after 20 mins in absence of S9 fraction by Ames test (reference value: 9); format: toxicity, organism-based; conditions: salmonella enterica subsp. enterica serovar typhimurium
# [28] = tested on: Salmonella typhimurium; experiment: Genotoxicity in Salmonella typhimurium TA1535 assessed as number of revertant colonies per plate at 185 ug/plate after 20 mins in absence of S9 fraction by Ames test (reference value: 15); format: toxicity, organism-based; conditions: salmonella enterica subsp. enterica serovar typhimurium
# [29] = tested on: Escherichia coli K-12; experiment: Irreversible inhibition of Escherichia coli K-12 SH642 GGT using gamma-Glu-AMC as substrate assessed as association rate constant by […] analysis
# Summary of the method: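 GGT was purified from the periplasmic fraction of recombinant E. coli K-12 SH642. Hydrolytic activity was followed with γ-Glu-AMC as substrate. Irreversible inactivation was expressed as kon, the second-order rate constant for the inhibitor–enzyme reaction.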
compound,measurement,setting,value
COP(=O)(CCC(N)C(=O)O)Oc1cccc(CC(=O)O)c1 (centres undefined),Activity,[1],0%
same,Activity,[2],125
same,Activity,[3],Non-Toxic
same,Activity,[4],0%
same,"viability at 18 h, 528 ug/ml",[5],101%
same,Activity,[6],1%
same,Activity,[7],8
same,Activity,[8],129
same,"viability at 18 h, 13.5 ug/ml",[9],100%
same,Activity,[10],17
same,Activity,[11],1%
same,Activity,[12],139
same,Activity,[13],18
same,Activity,[14],> 80%
same,Activity,[15],0%
same,"viability at 24 h, 33.8 ug/ml",[16],105%
same,Activity,[17],30
same,Activity,[18],131
same,Activity,[19],29
same,Activity,[20],0%
same,Activity,[21],0%
same,Activity,[22],0%
same,Activity,[23],8
same,Stability,[24],Stable
same,Activity,[25],23
same,Activity,[26],0%
same,Activity,[27],12
same,Activity,[28],12
same,K,[29],150 M⁻¹ s⁻¹
